How the values were obtained:
Cell line [1] = assay: Ability (9 umol/kg) tested for inhibition of BxPC-3 human pancreatic tumor growth (n=8); type: functional
Method in brief: (§1)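 BxPC-3 human pancreatic tumour cells (5 × 10⁶) implanted subcutaneously in SCID mice. At 80–160 mm³, tumours randomised into groups. Dosing on days 1, 7, 15, 22, 26, 29 and 33, with an equal-volume vehicle control group. Tumour volume measured by Vernier calipers, followed up to 50 days. % growth = 100 × (Vt/V0), where V0 is the volume on the first treatment day.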

Cell line [2] = assay: Ability (18 umol/kg) tested for inhibition of BxPC-3 human pancreatic tumor growth (n=8); type: functional; method in brief: as §1
Cell line [3] = assay: Ability (36 umol/kg) tested for inhibition of BxPC-3 human pancreatic tumor growth (n=8); type: functional; method in brief: as §1
[4] = Ability (18 umol/kg) tested on mortality of non-diseased CD2F1 mice at day 8 (n=8); type: ADME; settings: CD2F1, mouse, in vivo
Method in brief: (§2)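 Multiple-dose toxicity in non-diseased CD2F1 mice. Five or six daily doses given (schedule days 1–5 or 1–6). Mortality recorded, reported as % mortality at day 8.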

[5] = Ability (27 umol/kg) tested on mortality of non-diseased CD2F1 mice at day 8 (n=8); type: ADME; settings: CD2F1, mouse, in vivo; method in brief: as §2
[6] = Ability (36 umol/kg) tested on mortality of non-diseased CD2F1 mice at day 8 (n=8); type: ADME; settings: CD2F1, mouse, in vivo; method in brief: as §2

| SMILES | Growth (Cell line [1]) [%] | Growth (Cell line [2]) [%] | Growth (Cell line [3]) [%] | mortality at 8 day [4] [%] | mortality at 8 day [5] [%] | mortality at 8 day [6] [%] |
| --- | --- | --- | --- | --- | --- | --- |
| CCCCCCOCC(COP(=O)(OC)OCC(COP(=O)(OC)OCC(COCCCCCC)OCCCCCC)OC(=O)CCC(=O)OC[C@H]1O[C@@H](n2ccc(N)nc2=O)C(F)(F)[C@@H]1O)OCCCCCC (stereo partly drawn) | 1387 | 1393 | 1022 |  |  |  |
| Nc1ccn([C@@H]2O[C@H](CO)[C@@H](O)C2(F)F)c(=O)n1 [GEMCITABINE] | 1942 | 2007 |  | 0 | 100 | 100 |
